# Reference: the M2OR odorant receptor database
# Key:
# Settings in all cases: stereoisomer not certain
# OR2M5 V105T M154T G255A = tested on: OR2M5 V105T M154T G255A
# In short: (§1)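 Whether a receptor–molecule pair is responsive (active) rests on the original authors' judgment that its measured signal was statistically different from baseline. Pairs without that judgment are non-responsive (inactive). Sources used varied assay methods, commonly transient luciferase assays in mammalian cell lines.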
# [1] = tested on: OR2M5 V105T S119A A156G G255A
# In short: as §1
# OR2M5 V105T = tested on: OR2M5 V105T
# Sequence of OR2M5 V105T (as listed by the source, stated change not applied): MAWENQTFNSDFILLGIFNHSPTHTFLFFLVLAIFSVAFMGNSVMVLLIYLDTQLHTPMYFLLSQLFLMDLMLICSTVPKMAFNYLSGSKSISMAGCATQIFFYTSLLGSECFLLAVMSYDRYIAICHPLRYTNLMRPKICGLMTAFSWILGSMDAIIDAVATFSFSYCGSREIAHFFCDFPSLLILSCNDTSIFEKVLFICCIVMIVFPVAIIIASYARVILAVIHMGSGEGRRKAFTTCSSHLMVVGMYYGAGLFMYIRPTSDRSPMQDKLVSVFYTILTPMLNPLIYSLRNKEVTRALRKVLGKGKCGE
# In short: as §1
# OR2M5 V198I = tested on: OR2M5 V198I
# Sequence of OR2M5 V198I (as listed by the source, stated change not applied): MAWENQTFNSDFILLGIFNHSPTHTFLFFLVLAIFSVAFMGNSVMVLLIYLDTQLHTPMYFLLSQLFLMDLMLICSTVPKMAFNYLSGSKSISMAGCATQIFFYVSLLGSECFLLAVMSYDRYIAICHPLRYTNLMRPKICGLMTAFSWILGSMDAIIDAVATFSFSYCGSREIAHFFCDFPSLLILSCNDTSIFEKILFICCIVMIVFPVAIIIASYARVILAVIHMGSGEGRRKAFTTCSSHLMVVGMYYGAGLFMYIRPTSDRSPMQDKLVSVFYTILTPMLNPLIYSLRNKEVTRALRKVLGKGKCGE
# In short: as §1
# OR2S2 (Homo sapiens) = target: T1, OR2S2 (Homo sapiens) (UniProt Q9NQN1)
# T1 sequence (whole entry): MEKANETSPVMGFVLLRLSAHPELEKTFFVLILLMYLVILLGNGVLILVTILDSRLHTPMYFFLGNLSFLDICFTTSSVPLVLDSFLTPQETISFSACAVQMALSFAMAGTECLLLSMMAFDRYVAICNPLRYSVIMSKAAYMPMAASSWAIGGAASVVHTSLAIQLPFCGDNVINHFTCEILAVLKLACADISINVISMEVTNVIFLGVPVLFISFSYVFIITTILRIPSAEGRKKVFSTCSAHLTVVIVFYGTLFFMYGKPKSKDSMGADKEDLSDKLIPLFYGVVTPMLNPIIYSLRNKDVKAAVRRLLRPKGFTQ
# In short: as §1
# OR2T1 (Homo sapiens) = target: T2, OR2T1 (Homo sapiens) (UniProt O43869)
# T2 sequence (whole entry): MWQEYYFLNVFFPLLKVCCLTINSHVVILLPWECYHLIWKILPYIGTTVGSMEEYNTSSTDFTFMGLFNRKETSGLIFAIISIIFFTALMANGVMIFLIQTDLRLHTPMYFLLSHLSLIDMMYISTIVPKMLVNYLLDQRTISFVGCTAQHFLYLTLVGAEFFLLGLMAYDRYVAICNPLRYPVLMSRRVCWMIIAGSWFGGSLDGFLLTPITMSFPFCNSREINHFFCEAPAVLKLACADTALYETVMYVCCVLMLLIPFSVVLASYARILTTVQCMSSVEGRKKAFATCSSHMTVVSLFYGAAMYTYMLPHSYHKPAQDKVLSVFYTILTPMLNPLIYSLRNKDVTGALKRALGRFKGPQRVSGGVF
# In short: as §1
# OR2T10 (Homo sapiens) = target: T3, OR2T10 (Homo sapiens) (UniProt Q8NGZ9)
# T3 sequence (whole entry): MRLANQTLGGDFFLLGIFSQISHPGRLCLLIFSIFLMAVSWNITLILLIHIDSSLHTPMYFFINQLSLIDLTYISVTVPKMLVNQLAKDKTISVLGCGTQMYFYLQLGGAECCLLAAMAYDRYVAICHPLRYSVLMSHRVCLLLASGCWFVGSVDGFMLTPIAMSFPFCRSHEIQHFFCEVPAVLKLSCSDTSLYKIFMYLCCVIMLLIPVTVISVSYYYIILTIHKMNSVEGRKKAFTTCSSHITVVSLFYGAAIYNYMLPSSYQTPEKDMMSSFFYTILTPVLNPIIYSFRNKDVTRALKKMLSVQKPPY
# In short: as §1
# OR2M7 (Homo sapiens) = target: T4, OR2M7 (Homo sapiens) (UniProt Q8NG81)
# T4 sequence (whole entry): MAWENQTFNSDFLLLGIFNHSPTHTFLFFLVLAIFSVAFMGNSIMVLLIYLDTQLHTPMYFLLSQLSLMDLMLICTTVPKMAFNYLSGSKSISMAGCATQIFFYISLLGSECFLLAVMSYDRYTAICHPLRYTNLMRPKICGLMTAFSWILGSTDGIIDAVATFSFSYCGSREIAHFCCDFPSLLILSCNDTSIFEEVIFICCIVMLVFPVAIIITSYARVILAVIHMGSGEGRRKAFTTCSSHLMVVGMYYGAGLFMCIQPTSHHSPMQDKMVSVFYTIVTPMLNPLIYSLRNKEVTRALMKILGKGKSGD
# In short: as §1
# OR2M7 [2] = tested on: OR2M7
# In short: as §1
# Target sequence in this assay (as listed by the source): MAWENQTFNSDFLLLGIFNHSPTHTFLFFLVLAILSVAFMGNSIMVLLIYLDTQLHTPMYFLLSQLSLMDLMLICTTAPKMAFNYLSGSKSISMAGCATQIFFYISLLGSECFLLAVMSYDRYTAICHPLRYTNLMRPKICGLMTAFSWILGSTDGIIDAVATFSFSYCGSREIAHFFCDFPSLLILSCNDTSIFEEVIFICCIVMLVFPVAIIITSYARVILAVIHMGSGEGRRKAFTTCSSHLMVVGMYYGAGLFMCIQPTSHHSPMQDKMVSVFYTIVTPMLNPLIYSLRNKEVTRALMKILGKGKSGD
# OR2M7 [3] = tested on: OR2M7; remark: listed apart in the source
# In short: as §1
# Target sequence in this assay (as listed by the source): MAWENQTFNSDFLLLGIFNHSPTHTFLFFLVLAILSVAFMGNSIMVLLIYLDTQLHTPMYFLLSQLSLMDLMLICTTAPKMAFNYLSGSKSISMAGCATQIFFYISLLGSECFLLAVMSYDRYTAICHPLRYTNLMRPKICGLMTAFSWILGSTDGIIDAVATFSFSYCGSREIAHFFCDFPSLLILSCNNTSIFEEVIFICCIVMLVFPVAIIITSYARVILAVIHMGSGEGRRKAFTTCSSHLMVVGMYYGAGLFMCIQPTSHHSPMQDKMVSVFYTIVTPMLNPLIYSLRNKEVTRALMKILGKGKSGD
# 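Further: active if original authors judged signal statistically different from baseline.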
smiles,measurement,setting,value
CCC(S)C(C)CO (configuration not stated),odorant receptor agonist call,OR2M5 V105T M154T G255A,inactive
same,odorant receptor agonist call,[1],inactive
same,odorant receptor agonist call,OR2M5 V105T,inactive
same,odorant receptor agonist call,OR2M5 V198I,inactive
same,odorant receptor agonist call,OR2S2 (Homo sapiens),inactive
same,odorant receptor agonist call,OR2T1 (Homo sapiens),inactive
same,odorant receptor agonist call,OR2T10 (Homo sapiens),inactive
CCCCCCCCO,odorant receptor agonist call,OR2M7 (Homo sapiens),inactive
CCC1OC(=O)C(O)=C1C (configuration not stated),odorant receptor agonist call,OR2M7 (Homo sapiens),inactive
same,odorant receptor agonist call,OR2S2 (Homo sapiens),inactive
same,odorant receptor agonist call,OR2T1 (Homo sapiens),inactive
same,odorant receptor agonist call,OR2T10 (Homo sapiens),inactive
CCC(C(=O)O)c1ccccc1 (configuration not stated),odorant receptor agonist call,OR2M7 (Homo sapiens),inactive
CCOC(=O)C(C)C,odorant receptor agonist call,OR2M7 (Homo sapiens),inactive
CC(=O)c1c(C)c([N+](=O)[O-])c(C(C)(C)C)c([N+](=O)[O-])c1C,odorant receptor agonist call,OR2M7 (Homo sapiens),inactive
same,odorant receptor agonist call,OR2S2 (Homo sapiens),inactive
same,odorant receptor agonist call,OR2T1 (Homo sapiens),inactive
same,odorant receptor agonist call,OR2T10 (Homo sapiens),inactive
CC1CCCCCCCCCCCCC(=O)C1 (configuration not stated),odorant receptor agonist call,OR2M7 (Homo sapiens),inactive
same,odorant receptor agonist call,OR2S2 (Homo sapiens),inactive
same,odorant receptor agonist call,OR2T1 (Homo sapiens),inactive
same,odorant receptor agonist call,OR2T10 (Homo sapiens),inactive
CC(=O)OCC=C(C)C,odorant receptor agonist call,OR2M7 (Homo sapiens),inactive
CCCCCCC(=O)[O-].[H+],odorant receptor agonist call,OR2M7 (Homo sapiens),inactive
CC(C)=CCCC(C)=CCO,odorant receptor agonist call,OR2M7 (Homo sapiens),active
same,odorant receptor agonist call,OR2M7 [2],active
same,odorant receptor agonist call,OR2M7 [3],inactive
same,odorant receptor agonist call,OR2T10 (Homo sapiens),inactive
CCCCCCCCCO,odorant receptor agonist call,OR2M7 (Homo sapiens),inactive
CCCCCCCCS,odorant receptor agonist call,OR2M7 (Homo sapiens),inactive
CCCCCO,odorant receptor agonist call,OR2M7 (Homo sapiens),inactive
CCCCCC(S)C(C)CO (configuration not stated),odorant receptor agonist call,OR2M7 (Homo sapiens),inactive
same,odorant receptor agonist call,OR2S2 (Homo sapiens),inactive
same,odorant receptor agonist call,OR2T1 (Homo sapiens),inactive
same,odorant receptor agonist call,OR2T10 (Homo sapiens),inactive
CC1=NC(C)C(C)S1 (configuration not stated),odorant receptor agonist call,OR2M7 (Homo sapiens),inactive
same,odorant receptor agonist call,OR2S2 (Homo sapiens),inactive
same,odorant receptor agonist call,OR2T1 (Homo sapiens),inactive
same,odorant receptor agonist call,OR2T10 (Homo sapiens),inactive
CCCCCCC=CCCC=O,odorant receptor agonist call,OR2M7 (Homo sapiens),inactive
same,odorant receptor agonist call,OR2S2 (Homo sapiens),inactive
same,odorant receptor agonist call,OR2T1 (Homo sapiens),inactive
same,odorant receptor agonist call,OR2T10 (Homo sapiens),inactive
C=CCOC(=O)CCCCCC,odorant receptor agonist call,OR2M7 (Homo sapiens),inactive
CC1=C(O)C(=O)C(C)O1 (configuration not stated),odorant receptor agonist call,OR2M7 (Homo sapiens),inactive
same,odorant receptor agonist call,OR2S2 (Homo sapiens),inactive
same,odorant receptor agonist call,OR2T1 (Homo sapiens),inactive
same,odorant receptor agonist call,OR2T10 (Homo sapiens),inactive
CCCCCCC(C)=O,odorant receptor agonist call,OR2M7 (Homo sapiens),inactive
CCCCCOC(=O)CCCCC,odorant receptor agonist call,OR2M7 (Homo sapiens),inactive
CCC(=O)C(=O)CC,odorant receptor agonist call,OR2M7 (Homo sapiens),inactive
CCCCC(S)C(C)CO (configuration not stated),odorant receptor agonist call,OR2M7 (Homo sapiens),inactive
same,odorant receptor agonist call,OR2S2 (Homo sapiens),inactive
same,odorant receptor agonist call,OR2T1 (Homo sapiens),inactive
same,odorant receptor agonist call,OR2T10 (Homo sapiens),inactive
CC(CO)CS (configuration not stated),odorant receptor agonist call,OR2M7 (Homo sapiens),inactive
same,odorant receptor agonist call,OR2S2 (Homo sapiens),inactive
same,odorant receptor agonist call,OR2T1 (Homo sapiens),inactive
same,odorant receptor agonist call,OR2T10 (Homo sapiens),inactive
CCCCCCCO,odorant receptor agonist call,OR2M7 (Homo sapiens),inactive
CCCCCC(=O)CC,odorant receptor agonist call,OR2M7 (Homo sapiens),inactive
CCCCOC(=O)C(C)OC(=O)CCC (configuration not stated),odorant receptor agonist call,OR2M7 (Homo sapiens),inactive
